Square brackets hold non-standard residues; d marks the D form. Ends that are not written are not given here. Dmt = Cc1cc(O)cc(C)c1C[C@H](N)C(=O)O; Cha = N[C@@H](CC1CCCCC1)C(=O)O
How the values were obtained:
[1] = system: GAT-1 and Synt1A; assay: GAT-1 and Synt1A total levels and membrane fractions in cultured neurons; format: cell-based, mouse; conditions: GSNO 50 μM for 6 h; n = 5
Outline: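 Primary cortical neurons from E16 mice were grown on poly-L-ornithine in Neurobasal with 2% B27. For membrane fractions, cells were permeabilized in extraction buffer 1 and spun at 1000 ×g for 5 min; the pellet was resuspended in buffer 2B to extract integral membrane proteins. β-Actin was checked to confirm fraction purity. Western blots used anti-GAT-1 and anti-syntaxin1A (both 1:4000) and anti-Na+-K+-ATPase (1:1000).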

[2] = system: mice with photothrombotic stroke; assay: Motor function; format: in vivo, mouse
Outline: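 Photothrombotic stroke was induced with rose bengal, holding body temperature at 37 ± 0.5°C. For grid walking, each mouse walked freely for 5 min on a wire grid 50 cm high. For the cylinder task, mice explored a clear cylinder (15 cm tall, 10 cm diameter) for 5 min, and only rears with both forelimbs clearly visible were timed. Tests ran 7 days before stroke and at set days after stroke.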

[3] = target: GAT-1-Synt1A interaction (Mus musculus, UniProt P31648); assay: Synt1A-GAT-1 uncoupling activities of ZLQ series of compounds; conditions: Figures S4A/S4B; n = 3
[4] = system: GAT-1; assay: 3H-GABA uptake in HEK293 cells overexpressing GAT-1; format: cell-based; conditions: 100 nM; compared with Tat-Synt1A251-265mut (100 nM); n = 5
Outline: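 HEK293 cells were kept in MEM with 10% FBS and transduced with lentiviral GAT-1-EGFP. These GAT-1-overexpressing cells were incubated with peptide (100 nM), or with the mutant control peptide at the same concentration, before 3H-GABA uptake was measured.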

[5] = system: GAT-1; assay: GAT-1 level and membrane fraction; format: cell-based; conditions: 100 nM; compared with Tat-Synt1A251-265mut; n = 5
Outline: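 HEK293 cells lentivirally expressing GAT-1-EGFP were exposed to peptide at 100 nM. Cells were permeabilised in Extraction Buffer 1 and spun at 1000 ×g for 5 min to split cytosol from membranes. Integral membrane proteins were extracted from the pellet in Extraction Buffer 2B and taken straight to western blot. β-Actin, a cytosolic marker, served to check membrane-fraction purity.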

[6] = system: extracellular GABA ([GABA]o); assay: Extracellular GABA in peri-infarct cortex; format: in vivo, mouse; conditions: microinjection 0.2 pmol/d days 5-7 after stroke; day 8 after stroke; microdialysis; n = 6
Outline: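 A CMA7 microdialysis probe was placed in peri-infarct cortex (AP 0, ML −0.65, DV −1.5 mm from bregma). It was perfused at 1 μL/min with bicarbonate-buffered saline containing 10 mM glucose. Dialysate was collected in 20-min fractions over 2 h, and the second fraction was analysed. GABA was measured by ELISA (activator, 37°C for 15 min in the dark, stop solution, A450).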

[7] = system: layer 5 peri-infarct pyramidal neurons; assay: Whole-cell recordings in acute brain slices from treated mice; format: in vivo, mouse
[8] = system: Synt1A-SNAP-25 complex; assay: Co-IP of Synt1A-SNAP-25 complex in peri-infarct cortex; format: in vivo, mouse; conditions: microinjection 0.2 pmol/d days 5-7 after stroke; day 8; n = 5
Outline: (§1)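 Photothrombotic stroke was induced with rose bengal. Peptide was infused into the peri-infarct cortex through a 33-gauge injector in a guide cannula implanted in the infarct core (AP 0, ML −1.5, DV −1.0 mm from bregma). Dissected tissue was lysed 30 min in ice-cold RIPA and spun at 12,000 ×g for 15 min at 4°C. Lysates were precleared 1 h at 4°C with protein G magnetic beads before co-IP.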

[9] = system: Synt1A-VAMP-2 complex; assay: Co-IP of Synt1A-VAMP-2 complex in peri-infarct cortex; format: in vivo, mouse; conditions: microinjection 0.2 pmol/d days 5-7 after stroke; day 8; n = 5
Outline: as §1

[10] = system: SNARE complex (Synt1A, SNAP-25, VAMP-2); assay: SNARE complex and monomer levels in synaptosomes; format: in vivo, mouse; conditions: 0.2 pmol/d days 5-7 after stroke, day 8
Outline: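 Peri-infarct tissue was homogenised at 4°C in 320 mM sucrose, 1 mM NaHCO3, 1 mM MgCl2 and 0.5 mM CaCl2. The homogenate was spun at 500 ×g for 2 min, and the supernatant at 10,100 ×g for 10 min. The pellet was resuspended in 0.32 M sucrose, layered on 0.8 M sucrose and spun at 9100 ×g for 15 min. The 0.8 M fraction was pelleted at 12,000 ×g for 15 min and taken up in SDS lysis buffer.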

[11] = system: peri-infarct cortex; assay: In vivo LFP and spike recording in peri-infarct cortex; set-up: species or system mouse; conditions: infused days 5-11 after stroke; recorded day 12
Outline: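 Spike-firing time histograms were built by counting spikes in sequential 1 s bins. Movement-related change was expressed as ((firing events during movement − firing events during stillness)/firing events during stillness) × 100.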

[12] = system: midline-crossing BDA+ fibers, C7 spinal cord; assay: BDA tract tracing, axonal sprouting; format: in vivo, mouse; conditions: treatment days 5-11 after stroke; BDA day 34, staining day 48; n = 6
Outline: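 Contralateral cortex injected at two sites with 10% biotinylated dextran amine on day 34 after stroke. Fourteen days later, mice were transcardially perfused with ice-cold saline, then 4% PFA. Transverse cervical spinal cord and coronal brain sections were cut at 40 μm. BDA+ axons were labelled with streptavidin-Cy3 (1:500). Analysis was blinded.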

[13] = 0.2 pmol/d days 5-7 after stroke, recorded day 8
[14] = compared with Tat-Synt1A251-265mut-treated mice
[15] = compared with sham and Tat-Synt1A251-265mut-treated mice with stroke

In the case of `N[C@@H](CCC(=O)N[C@@H](CSN=O)C(=O)NCC(=O)O)C(=O)O` [GSNO], the “membrane contents of GAT-1 and Synt1A in cultured neurons” value [1] is reported as “significantly increased membrane contents of GAT-1 and Synt1A” and the “total levels of GAT-1 and Synt1A in cultured neurons” value [1] is reported as “had no effects on the total levels of GAT-1 and Synt1A”.

With “[dR][Dmt][Cha][dK][dR]-NH2 (N-terminus assumed; SMILES Cc1cc(O)cc(C)c1C[C@H](NC(=O)[C@H](N)CCCNC(=N)N)C(=O)N[C@@H](CC1CCCCC1)C(=O)N[C@H](CCCCN)C(=O)N[C@H](CCCNC(=N)N)C(N)=O) [ZLQ-3]” the “impairment of motor functions, intranasal 5 mg/kg” value ([2]; 5 mg/kg intranasally days 5-11 after stroke, test day 12) was “attenuated the impairment of motor functions” and the “GAT-1-Synt1A uncoupling activity among the ZLQ series” value [3] was “most potent GAT-1-Synt1A uncoupling activity”.

Tat-TKKAVKYQSKARRKK [Tat-Synt1A251-265] was tested, and the “motor functions of sham-operated mice” value ([2]; peptide microinjection, sham-operated mice) was “had no effect on motor functions of sham-operated mice”, the “3H-GABA uptake, HEK293 cells overexpressing GAT-1” value [4] was “did not affect” and the “expression of GAT-1, HEK293 cells overexpressing GAT-1” value [5] was “did not affect”. The “membrane distribution of GAT-1, HEK293 cells overexpressing GAT-1” value [5] was “did not affect”, the “stroke-induced increase in [GABA]o in the peri-infarct cortex” value [6] was “reversed stroke-induced increase in [GABA]o” and the “mEPSCs, sham-operated mice” value ([7]; 0.2 pmol/d) was “had no effect on sham-operated mice”. For the same molecule, the “mIPSCs, sham-operated mice” value ([7]; 0.2 pmol/d) was “had no effect on sham-operated mice”, the “tonic GABA currents (Itonic), sham-operated mice” value ([7]; 0.2 pmol/d days 5-7, recorded day 8) was “had no effect on sham-operated mice” and the “effect of stroke on Itonic, GAT-1 CKO mice with stroke” value [7, 13] was “rather than that in GAT-1 CKO mice with stroke”. For the same molecule, the “effect of stroke on Itonic, WT mice with stroke” value [7, 13] was “reversed the effect of stroke on Itonic”, the “mEPSC frequency, mice with stroke” value ([7]; 0.2 pmol/d, day 8 after stroke) was “reversed stroke-induced decrease in mEPSC frequency” and the “mIPSC frequency, mice with stroke” value ([7]; 0.2 pmol/d, day 8 after stroke) was “reversed the stroke-induced decrease in mIPSC frequency”. For the same molecule, the “sEPSC amplitude, mice with stroke” value [7, 14] was “but not amplitude”, the “sEPSC frequency, mice with stroke” value [7, 14] was “significantly increased sEPSC frequency” and the “sIPSC amplitude, mice with stroke” value [7, 15] was “but not amplitude”. For the same molecule, the “sIPSC frequency, mice with stroke” value [7, 15] was “significantly increased sIPSC frequency”, the “sEPSCs, sham-operated mice” value ([7]; mouse, in vivo) was “had no effect on sEPSCs” and the “sIPSCs, sham-operated mice” value ([7]; mouse, in vivo) was “had no effect on sIPSCs of sham-operated mice”. The “stroke-induced decrease in Synt1A-SNAP-25 complex” value [8] was “reversed stroke-induced decreases”, the “stroke-induced decrease in Synt1A-VAMP-2 complex” value [9] was “reversed stroke-induced decreases” and the “Synt1A, SNAP-25, or VAMP-2 monomer (synaptosomes)” value [10] was “did not affect”. The “stroke-induced decreases in SNARE complexes (synaptosomes)” value ([10]; n = 5-6) was “reversed stroke-induced decreases in SNARE complexes”, the “LFP power in delta (1-3 Hz) and theta (4-12 Hz) oscillations” value [11] was “significantly enhanced” and the “effects on cortical oscillations in GAT-1 CKO mice” value [11] was “disappeared in GAT-1 CKO mice”. For the same molecule, the “movement-related spike firing rates, WT mice” value [11] was “reversed stroke-induced decrease in spike firing rates” and the “number of BDA+ fibers crossing the midline into the denervated spinal cord at the C7 level” value [12] was “significantly increased the number of BDA^+ fibers crossing the midline”.

From PMC11604526 (Cell Reports Medicine, 2024)
